Converted amounts (≈) assume the structure as drawn.
Assays:
Format in all cases: functional
Streptococcus pyogenes [1] = experiment: Antimicrobial activity against inducibly erythromycin resistant Streptococcus pyogenes 01-968 expressing i-ermA incubated in CAMHB medium for 20 to 24 hrs by two-fold microbroth dilution method
Streptococcus pneumoniae [2] = experiment: Ratio of MBC to MIC for mef-encoded erythromycin resistant Streptococcus pneumoniae PU09
Haemophilus influenzae [3] = experiment: Ratio of MBC to MIC for azithromycin-susceptible Haemophilus influenzae ATCC 49247
Staphylococcus aureus [4] = experiment: Antimicrobial activity against inducibly erythromycin-resistant and methicillin resistant Staphylococcus aureus PU32 expressing i-ermA incubated in CAMHB medium for 20 hrs by two-fold microbroth dilution method; conditions: PU32, 20 h
How it was run: (§1)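 Purified fresh Staphylococcus isolate at about 5×10^5 CFU/ml final in CAMHB, 35 °C for 20 h. Each run included ATCC strains and reference antibiotics as QC, plus an antibiotic-free growth control.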

Haemophilus influenzae [5] = experiment: Antimicrobial activity against azithromycin-susceptible Haemophilus influenzae ATCC 49247 incubated in HTM broth medium for 20 to 24 hrs by two-fold microbroth dilution method
Streptococcus pneumoniae [6] = experiment: Antimicrobial activity against erythromycin-susceptible Streptococcus pneumoniae ATCC 49619 incubated in CAMHB medium for 20 to 24 hrs by two-fold microbroth dilution method
Staphylococcus aureus [7] = experiment: Bactericidal activity against inducibly erythromycin-resistant and methicillin resistant Staphylococcus aureus PU32 expressing i-ermA assessed as reduction in colony formation incubated in CAMHB medium for 20 hrs followed by 24 hrs subculturing in the medium without test compound
Streptococcus pneumoniae [8] = experiment: Ratio of MBC to MIC for erythromycin-susceptible Streptococcus pneumoniae ATCC 49619
Streptococcus pneumoniae [9] = experiment: Bactericidal activity against mef-encoded erythromycin resistant Streptococcus pneumoniae PU09 assessed as reduction in colony formation incubated in CAMHB medium for 20 to 24 hrs followed by 24 hrs subculturing in the medium without test compound
Haemophilus influenzae [10] = experiment: Bactericidal activity against azithromycin-susceptible Haemophilus influenzae ATCC 49247 assessed as reduction in colony formation incubated in HTM broth medium for 20 to 24 hrs followed by 24 hrs subculturing in the medium without test compound
Streptococcus pneumoniae [11] = experiment: Bactericidal activity against erythromycin-susceptible Streptococcus pneumoniae ATCC 49619 assessed as reduction in colony formation incubated in CAMHB medium for 20 to 24 hrs followed by 24 hrs subculturing in the medium without test compound
Staphylococcus aureus [12] = experiment: Antimicrobial activity against constitutively erythromycin resistant and methicillin resistant Staphylococcus aureus PU20 expressing c-ermC incubated in CAMHB medium for 20 hrs by two-fold microbroth dilution method; conditions: PU20, 20 h; how it was run: as §1
Streptococcus pyogenes [13] = experiment: Ratio of MBC to MIC for inducibly erythromycin resistant Streptococcus pyogenes 01-968 expressing i-ermA
Staphylococcus aureus [14] = experiment: Bactericidal activity against constitutively erythromycin resistant and methicillin-resistant Staphylococcus aureus PU20 expressing c-ermC assessed as reduction in colony formation incubated in CAMHB medium for 20 hrs followed by 24 hrs subculturing in the medium without test compound
Staphylococcus aureus [15] = experiment: Ratio of MBC to MIC for inducibly erythromycin-resistant and methicillin resistant Staphylococcus aureus PU32 expressing i-ermA
Streptococcus pyogenes [16] = experiment: Bactericidal activity against inducibly erythromycin resistant Streptococcus pyogenes 01-968 expressing i-ermA assessed as reduction in colony formation incubated in CAMHB medium for 20 to 24 hrs followed by 24 hrs subculturing in the medium without test compound
Streptococcus pneumoniae [17] = experiment: Antimicrobial activity against mef-encoded erythromycin resistant Streptococcus pneumoniae PU09 incubated in CAMHB medium for 20 to 24 hrs by two-fold microbroth dilution method
Moraxella catarrhalis [18] = experiment: Bactericidal activity against erythromycin-susceptible Moraxella catarrhalis 13L332 assessed as reduction in colony formation incubated in CAMHB medium for 20 hrs followed by 24 hrs subculturing in the medium without test compound
Moraxella catarrhalis [19] = experiment: Antimicrobial activity against erythromycin-susceptible Moraxella catarrhalis 13L332 incubated in CAMHB medium for 20 hrs by two-fold microbroth dilution method; conditions: 13L332, 20 h
How it was run: (§2)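 Clinical isolates and ATCC strains, purified by plate activation and used fresh; inoculum about 5×10^5 CFU/ml final. Grown in CAMHB at 35 °C for 20 h.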

Moraxella catarrhalis [20] = experiment: Ratio of MBC to MIC for erythromycin-susceptible Moraxella catarrhalis 13L332
[21] = system: Staphylococcus epidermidis; experiment: Antimicrobial activity against Staphylococcus epidermidis E1 incubated in CAMHB medium for 20 hrs by two-fold microbroth dilution method; conditions: E1, 20 h; how it was run: as §2
Streptococcus pneumoniae [22] = experiment: Antimicrobial activity against constitutively erythromycin resistant Streptococcus pneumoniae PU27 expressing c-erm incubated in CAMHB medium for 20 to 24 hrs by two-fold microbroth dilution method
How it was run: (§3)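 Purified fresh Streptococcus isolate at about 5×10^5 CFU/ml final in CAMHB with 5% horse serum, 35 °C for 20–24 h. […] Each run included ATCC strains and reference antibiotics as QC, plus an antibiotic-free growth control.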

Staphylococcus aureus [23] = experiment: Antimicrobial activity against inducibly erythromycin-resistant Staphylococcus aureus PU32 expressing i-ermA incubated in CAMHB medium for 20 hrs by two-fold microbroth dilution method; conditions: PU32, 20 h
How it was run: (§4)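 Purified fresh Staphylococcus isolate at about 5×10^5 CFU/ml final in CAMHB, 35 °C for 20 h. […] Each run included ATCC strains and reference antibiotics as QC, plus an antibiotic-free growth control.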

Staphylococcus aureus [24] = experiment: Antimicrobial activity against inducibly erythromycin resistant Staphylococcus aureus PU64 expressing i-ermA incubated in CAMHB medium for 20 hrs by two-fold microbroth dilution method; conditions: PU64, 20 h; how it was run: as §4
Streptococcus pyogenes [25] = experiment: Antimicrobial activity against erythromycin-susceptible Streptococcus pyogenes A3 incubated in CAMHB medium for 20 to 24 hrs by two-fold microbroth dilution method
Staphylococcus aureus [26] = experiment: Antimicrobial activity against constitutively erythromycin resistant Staphylococcus aureus PU20 expressing c-ermC incubated in CAMHB medium for 20 hrs by two-fold microbroth dilution method; conditions: PU20, 20 h; how it was run: as §4
Streptococcus pyogenes [27] = experiment: Antimicrobial activity against constitutively erythromycin resistant Streptococcus pyogenes A2 expressing c-erm incubated in CAMHB medium for 20 to 24 hrs by two-fold microbroth dilution method; how it was run: as §3
Staphylococcus aureus [28] = experiment: Antimicrobial activity against erythromycin-susceptible Staphylococcus aureus ATCC 29213 incubated in CAMHB medium for 20 hrs by two-fold microbroth dilution method; conditions: ATCC 29213, 20 h; how it was run: as §2

| SMILES | MIC (Streptococcus pyogenes [1]) | Ratio (Streptococcus pneumoniae [2]) | Ratio (Haemophilus influenzae [3]) | MIC (Staphylococcus aureus [4]) | MIC (Haemophilus influenzae [5]) | MIC (Streptococcus pneumoniae [6]) | MBC (Staphylococcus aureus [7]) | Ratio (Streptococcus pneumoniae [8]) | MBC (Streptococcus pneumoniae [9]) | MBC (Haemophilus influenzae [10]) | MBC (Streptococcus pneumoniae [11]) | MIC (Staphylococcus aureus [12]) | Ratio (Streptococcus pyogenes [13]) | MBC (Staphylococcus aureus [14]) | Ratio (Staphylococcus aureus [15]) | MBC (Streptococcus pyogenes [16]) | MIC (Streptococcus pneumoniae [17]) | also measured |
| --- | --- | --- | --- | --- | --- | --- | --- | --- | --- | --- | --- | --- | --- | --- | --- | --- | --- | --- |
| CC[C@H]1OC(=O)[C@H](C)[C@@H](OC(=O)CCNCC#Cc2cccnc2)[C@H](C)[C@@H](O[C@@H]2O[C@H](C)C[C@H](N(C)C)[C@H]2O)[C@](C)(OC)C[C@@H](C)/C(=N\OC)[C@H](C)[C@H]2OC(=O)O[C@@]21C | 8 µg/mL (≈ 9.63 µM) | 2 | 1 | 64 µg/mL (≈ 77 µM) | 256 µg/mL (≈ 308 µM) | 1 µg/mL (≈ 1.2 µM) | > 256 µg/mL | 4 | 16 µg/mL (≈ 19.3 µM) | 256 µg/mL (≈ 308 µM) | 4 µg/mL (≈ 4.81 µM) | 256 µg/mL (≈ 308 µM) | >8 | > 256 µg/mL | >4 | > 64 µg/mL | 8 µg/mL (≈ 9.63 µM) |  |
| CC[C@H]1OC(=O)[C@H](C)[C@@H](OC(=O)NCCCc2ccc3c(c2)c(=O)c(C(=O)O)cn3C2CC2)[C@H](C)[C@@H](O[C@@H]2O[C@H](C)C[C@H](N(C)C)[C@H]2O)[C@](C)(OC)C[C@@H](C)/C(=N\OC)[C@H](C)[C@H]2OC(=O)O[C@@]21C | 4 µg/mL (≈ 4.18 µM) | 4 | 1 | 32 µg/mL (≈ 33.4 µM) | 256 µg/mL (≈ 267 µM) | 1 µg/mL (≈ 1.04 µM) | > 256 µg/mL | 2 | 8 µg/mL (≈ 8.36 µM) | 256 µg/mL (≈ 267 µM) | 2 µg/mL (≈ 2.09 µM) | 256 µg/mL (≈ 267 µM) | 2 | > 256 µg/mL | >8 | 8 µg/mL (≈ 8.36 µM) | 2 µg/mL (≈ 2.09 µM) |  |
| CC[C@H]1OC(=O)[C@H](C)[C@@H](OCC#Cc2ccc(NC(=O)c3ccccn3)nc2)[C@H](C)[C@@H](O[C@@H]2O[C@H](C)C[C@H](N(C)C)[C@H]2O)[C@](C)(OC)C[C@@H](C)/C(=N\OC)[C@H](C)[C@H]2OC(=O)O[C@@]21C | 16 µg/mL (≈ 18.2 µM) |  |  | > 256 µg/mL |  | 4 µg/mL (≈ 4.55 µM) | > 256 µg/mL | 4 | 16 µg/mL (≈ 18.2 µM) |  | 16 µg/mL (≈ 18.2 µM) | 128 µg/mL (≈ 145 µM) | 1 | > 256 µg/mL |  | 16 µg/mL (≈ 18.2 µM) | 4 µg/mL (≈ 4.55 µM) | MBC (Moraxella catarrhalis [18]): 8 µg/mL (≈ 9.09 µM); MIC (Moraxella catarrhalis [19]): 8 µg/mL (≈ 9.09 µM); Ratio (Moraxella catarrhalis [20]): 1 |
| CC[C@H]1OC(=O)[C@H](C)[C@@H](OC(=O)NCC#Cc2cccnc2)[C@H](C)[C@@H](O[C@@H]2O[C@H](C)C[C@H](N(C)C)[C@H]2O)[C@](C)(OC)C[C@@H](C)/C(=N\OC)[C@H](C)[C@H]2OC(=O)O[C@@]21C | 1 µg/mL (≈ 1.25 µM) | 4 |  | 16 µg/mL (≈ 19.9 µM) | > 256 µg/mL | 0.03 µg/mL (≈ 0.0374 µM) | > 128 µg/mL | 2 | 2 µg/mL (≈ 2.49 µM) |  | 0.062 µg/mL (≈ 0.0772 µM) | > 256 µg/mL | 4 |  | >8 | 4 µg/mL (≈ 4.98 µM) | 0.5 µg/mL (≈ 0.623 µM) |  |
| C=CCO/N=C1\[C@H](C)C[C@@](C)(OC)[C@H](O[C@@H]2O[C@H](C)C[C@H](N(C)C)[C@H]2O)[C@@H](C)[C@H](O)[C@@H](C)C(=O)O[C@H](CC)[C@@]2(C)OC(=O)O[C@@H]2[C@H]1C |  |  |  |  |  | 8 µg/mL (≈ 11.9 µM) |  |  |  |  |  |  |  |  |  |  | 16 µg/mL (≈ 23.9 µM) | MIC [21]: > 256 µg/mL; MIC (Streptococcus pneumoniae [22]): 128 µg/mL (≈ 191 µM); MIC (Staphylococcus aureus [23]): > 256 µg/mL; MIC (Staphylococcus aureus [24]): > 256 µg/mL; MIC (Streptococcus pyogenes [25]): 16 µg/mL (≈ 23.9 µM); MIC (Staphylococcus aureus [26]): > 256 µg/mL; MIC (Streptococcus pyogenes [27]): 128 µg/mL (≈ 191 µM); MIC (Staphylococcus aureus [28]): 128 µg/mL (≈ 191 µM) |
